Measurements: ChEMBL document CHEMBL4828721, “Substituted dienes prepared from betulinic acid - Synthesis, cytotoxicity, mechanism of action, and pharmacological parameters” (Eur J Med Chem, 2021)
The source made the active and inactive calls. No cut-off for these calls is given here.

Assays:
[1] = tested on: CEM-DNR; assay: Cytotoxicity against daunorubicin resistant human CEM-DNR cells assessed as reduction in cell viability measured after 72 hrs by MTS assay; assay type: functional, cell-based
[2] = tested on: HCT-116; assay: Cytotoxicity against human HCT-116 cells assessed as reduction in cell viability measured after 72 hrs by MTS assay; assay type: functional, cell-based; conditions: HCT-116, 72 h
[3] = Cytotoxicity against paclitaxel resistant human K562-Tax cells assessed as reduction in cell viability measured after 72 hrs by MTS assay; assay type: functional, cell-based
[4] = tested on: A549; assay: Cytotoxicity against human A549 cells assessed as reduction in cell viability measured after 72 hrs by MTS assay; assay type: functional, cell-based; conditions: A549, 72 h
[5] = tested on: U2OS; assay: Cytotoxicity against human U2OS cells assessed as reduction in cell viability measured after 72 hrs by MTS assay; assay type: functional, cell-based
[6] = tested on: BJ; assay: Cytotoxicity against human BJ cells assessed as reduction in cell viability measured after 72 hrs by MTS assay; assay type: cell-based
[7] = tested on: MRC5; assay: Cytotoxicity against human MRC5 cells assessed as reduction in cell viability measured after 72 hrs by MTS assay; assay type: cell-based; conditions: MRC5, 72 h
[8] = tested on: CCRF-CEM; assay: Cell cycle arrest in human CCRF-CEM cells assessed as accumulation of cells at sub G1 phase at IC50 measured after 24 hrs by propidium iodide staining based flow cytometry analysis (Rvb= 2.77%); assay type: functional
[9] = tested on: CCRF-CEM; assay: Cell cycle arrest in human CCRF-CEM cells assessed as accumulation of cells at sub G1 phase at 5 times IC50 measured after 24 hrs by propidium iodide staining based flow cytometry analysis (Rvb= 2.77%); assay type: functional
[10] = tested on: CCRF-CEM; assay: Cell cycle arrest in human CCRF-CEM cells assessed as accumulation of cells at G2/M phase at IC50 measured after 24 hrs by propidium iodide staining based flow cytometry analysis (Rvb= 21.62%); assay type: functional
[11] = tested on: CCRF-CEM; assay: Inhibition of DNA synthesis in human CCRF-CEM cells at 5 times IC50 by BrdU incorporation assay (Rvb= 41.56%); assay type: functional; design: scale not given: the % may be the effect or the level left
[12] = tested on: CCRF-CEM; assay: Induction of apoptosis in human CCRF-CEM cells assessed as live cells at 5 times IC50 measured after 24 hrs by Annexin V-FITC/PI staining based flow cytometry analysis (Rvb= 96.7%); assay type: functional
[13] = tested on: CCRF-CEM; assay: Induction of apoptosis in human CCRF-CEM cells assessed as early apoptotic cells at IC50 measured after 24 hrs by Annexin V-FITC/PI staining based flow cytometry analysis (Rvb= 1.6%); assay type: functional
[14] = tested on: CCRF-CEM; assay: Induction of apoptosis in human CCRF-CEM cells assessed as early apoptotic cells at 5 times IC50 measured after 24 hrs by Annexin V-FITC/PI staining based flow cytometry analysis (Rvb= 1.6%); assay type: functional
[15] = tested on: CCRF-CEM; assay: Induction of apoptosis in human CCRF-CEM cells assessed as late apoptotic cells at 5 times IC50 measured after 24 hrs by Annexin V-FITC/PI staining based flow cytometry analysis (Rvb= 1.4%); assay type: functional
[16] = tested on: CCRF-CEM; assay: Induction of apoptosis in human CCRF-CEM cells assessed as dead cells at IC50 measured after 24 hrs by Annexin V-FITC/PI staining based flow cytometry analysis (Rvb= 0.3%); assay type: functional
Outline: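 They were washed in ice-cold PBS and incubated with Annexin V-FITC plus PI for 20 min at room temperature in the dark. Cells were then pelleted and resuspended in binding buffer (10 mmol/L HEPES/NaOH pH 7.4, 140 mmol/L NaCl, 2.5 mmol/L CaCl2). Read on a FACSAria II, ≥10,000 cells per sample.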

[17] = tested on: CCRF-CEM; assay: Induction of apoptosis in human CCRF-CEM cells assessed as activation of caspase 3 at 5 times IC50 measured after 24 hrs by western blot analysis; assay type: functional, cell-based
Outline: (§1)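 Protein (15 µg/lane) was resolved by 10% SDS-PAGE and transferred to nitrocellulose. Blocked in 5% milk/TBST, then probed overnight at 4 °C with primary antibodies (1:1000) and HRP secondaries. Detected by ECL, with β-actin as loading control.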

[18] = tested on: CCRF-CEM; assay: Induction of apoptosis in human CCRF-CEM cells assessed as activation of caspase 8 at 5 times IC50 measured after 24 hrs by western blot analysis; assay type: functional, cell-based; outline: as §1
[19] = tested on: CCRF-CEM; assay: Induction of cell cycle arrest in human CCRF-CEM cells assessed as downregulation of cyclin D1 protein expression at 5 times IC50 measured after 24 hrs by western blot analysis; assay type: functional, cell-based; outline: as §1
[20] = Stability in human plasma assessed as parent compound remaining at 2 uM incubated for 15 mins by RF-MS analysis; assay type: ADME, cell-free; conditions: read-out: Stability
[21] = Stability in human plasma assessed as parent compound remaining at 2 uM incubated for 60 mins by RF-MS analysis; assay type: ADME, cell-free; conditions: read-out: Stability
[22] = Microsomal stability in human liver microsomes assessed as parent compound remaining at 2 uM in the presence of NADPH measured after 30 mins by RF-MS analysis; assay type: ADME, Microsome; conditions: read-out: Stability
Outline: (§2)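 Human liver microsomes incubated with compound in the presence of NADPH cofactor to assess phase I oxidation. Intrinsic clearance was derived from the decline of the parent compound.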

[23] = Microsomal stability in human liver microsomes assessed as parent compound remaining at 2 uM in the presence of NADPH measured after 60 mins by RF-MS analysis; assay type: ADME, Microsome; conditions: read-out: Stability; outline: as §2
[24] = Apparent permeability of the compound in dog MDCK-MDR1 cells at pH 7.4 at 10 micromol/L measured after 1 hr by RF-MS analysis; assay type: ADME, cell-based, Canis lupus familiaris; conditions: MDCK-MDR1, pH 7.4, dose 10 µmol/L
Outline: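 Caco-2 and MDCK-MDR1 cells grown on polyester Transwell filters (0.4 and 1 µm pores) in DMEM pH 7.4 with 10% FBS; monolayer integrity checked by Lucifer Yellow rejection. Cells washed and pre-equilibrated 1 h in HBSS pH 7.4, then dosed with compound in HBSS pH 7.4. Incubation was 1 h for MDCK and 2 h for Caco-2. Samples lyophilized and quantified by RapidFire MS/MS with internal standard. Duplicates. Papp = (dQ/dt)/(C0·A).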

[25] = Efflux ratio of apparent permeability across basolateral to apical side to apparent permeability across apical to basolateral side in dog MDCK-MDR1 cells at pH 7.4 at 10 micromol/L measured after 1 hr by RF-MS analysis; assay type: ADME, cell-based, Canis lupus familiaris; conditions: MDCK-MDR1, pH 7.4, dose 10 µmol/L
Outline: (§3)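 Efflux ratio is Papp(B→A)/Papp(A→B) from bidirectional transport across Caco-2 (2 h) or MDCK-MDR1 (1 h) monolayers. Compound was dosed in HBSS pH 7.4 and quantified by RapidFire MS/MS. Run in duplicates. ER > 2 was taken as a potential P-gp substrate.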

[26] = Apparent permeability of the compound in dog MDCK-MDR1 cells assessed as recovery rate at pH 7.4 at 10 micromol/L measured after 1 hr by RF-MS analysis; assay type: ADME, cell-based, Canis lupus familiaris; conditions: MDCK-MDR1, pH 7.4, dose 10 µmol/L, read-out: Activity
[27] = Efflux ratio of apparent permeability across basolateral to apical side to apparent permeability across apical to basolateral side in human Caco2 cells at pH 7.4 at 10 micromol/L measured after 2 hrs by RF-MS analysis; assay type: ADME, cell-based; conditions: Caco-2, pH 7.4, dose 10 µmol/L; outline: as §3
[28] = Apparent permeability of the compound in human Caco2 cells assessed as recovery rate at pH 7.4 at 10 micromol/L measured after 1 hr by RF-MS analysis; assay type: ADME, cell-based; conditions: Caco-2, pH 7.4, dose 10 µmol/L, read-out: Activity
[29] = Fraction bound in human plasma at 10 uM measured after 4 hrs by RF-MS based rapid equilibrium dialysis method

Compound | IC50 [1] | IC50 [2] | IC50 [3] | IC50 [4] | IC50 [5] | IC50 [6] | IC50 [7] | Activity [8] | Activity [9] | Activity [10] | Activity [11] | Activity [12] | Activity [13] | Activity [14] | Activity [15] | Activity [16] | Activity [17] | Activity [18] | Activity [19] | remaining at 0.25 h, 2 µM [20] | other results
C=C(/C=C/c1cccc(Cl)c1)[C@@H]1CC[C@]2(C(=O)O)CC[C@]3(C)[C@H](CC[C@@H]4[C@@]5(C)CC[C@H](O)C(C)(C)[C@@H]5CC[C@]43C)[C@@H]12 | 25.5 µM | 16.4 µM | 25.6 µM | 29.2 µM | 17.3 µM | > 50 µM | 32.6 µM | 5.66% | 9.13% | 14.39% | 0.4% | 88.5% | 2.1% | 5.3% | 4.7% | 1.4% | Active | inactive | Active | 92.3% | remaining at 1 h, 2 µM [21]: 89.5%; remaining at 0.5 h, 2 µM [22]: 92.4%; remaining at 1 h, 2 µM [23]: 81.5%; Papp at 1 h, 10 µM [24]: 22.4 ×10⁻⁶ cm/s; efflux ratio at 1 h, 10 µM [25]: 2.9; recovery at 1 h, 10 µM [26]: 104%; efflux ratio at 2 h, 10 µM [27]: 2.64; recovery at 1 h, 10 µM [28]: 42.1%; PPB (% bound) at 4 h, 10 µM [29]: 79%
C=C(/C=C/c1ccc([N+](=O)[O-])cc1)[C@@H]1CC[C@]2(C(=O)O)CC[C@]3(C)[C@H](CC[C@@H]4[C@@]5(C)CC[C@H](O)C(C)(C)[C@@H]5CC[C@]43C)[C@@H]12 | 22.9 µM | 18.6 µM | 23.4 µM | 14.3 µM | 19.5 µM | 24.3 µM | 19.2 µM | 6.54% | 25.04% | 23.16% | 3.06% | 70.9% | 2.4% | 17.6% | 9.6% | 1.8% | Active | inactive | Active | 102% | remaining at 1 h, 2 µM [21]: 69.3%; remaining at 0.5 h, 2 µM [22]: 78.5%; remaining at 1 h, 2 µM [23]: 53.5%; Papp at 1 h, 10 µM [24]: 0.43 ×10⁻⁶ cm/s; efflux ratio at 1 h, 10 µM [25]: 3.06; recovery at 1 h, 10 µM [26]: 56.7%; efflux ratio at 2 h, 10 µM [27]: 2.5; recovery at 1 h, 10 µM [28]: 58.5%; PPB (% bound) at 4 h, 10 µM [29]: 68.1%
